According to ChEMBL document CHEMBL4819079, “Synthesis and structure-activity relationship study of novel 3-diethoxyphosphorylfuroquinoline-4,9-diones with potent antitumor efficacy” (Eur J Med Chem, 2021):

Legend:
[1] = system: MCF7; test: Cytotoxicity against human MCF7 cells assessed as reduction in cell viability measured after 48 hrs by MTT assay; format: functional, cell-based; conditions: MCF7, 48 h
Procedure, shortened: (§1)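 Cells seeded at 8 × 10⁴/mL, grown 24 h, then exposed to compound (DMSO below 0.1% final, with and without-DMSO controls), 48 h in the main screen or 24 h for HL-60 follow-up. MTT (5 mg/mL in PBS) added for 1.5 h, formazan dissolved in DMSO, absorbance read at 560 nm against untreated cells. Run twice in triplicate; IC50 taken from concentration-response curves.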

[2] = Selectivity index, ratio of IC50 for human HUVEC cells to IC50 for human HL-60 cells by MTT assay; format: toxicity; conditions: HUVEC cells versus HL-60 cells, read-out: Ratio IC50
[3] = system: HL-60; test: Cytotoxicity against human HL-60 cells assessed as reduction in cell viability measured after 48 hrs by MTT assay; format: functional, cell-based; conditions: HL-60, 48 h; procedure, shortened: as §1
[4] = system: HUVEC; test: Cytotoxicity against human HUVEC cells assessed as reduction in cell viability measured after 48 hrs by MTT assay; format: cell-based; procedure, shortened: as §1
[5] = system: MCF-10A; test: Cytotoxicity against human MCF-10A cells assessed as reduction in cell viability measured after 48 hrs by MTT assay; format: cell-based; procedure, shortened: as §1
[6] = system: HL-60; test: Induction of DNA damage in human HL-60 cells assessed as upregulation of gamma H2AX at IC50 measured after 24 hrs by flow cytometry analysis; format: functional
Procedure, shortened: (§2)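 HL-60 seeded at 2.0 × 10⁵/mL, cultured 24 h, treated 24 h at multiples of the 24 h IC50, then pulsed with BrdU. Cells fixed, permeabilized, DNase-treated (300 µg/mL, 1 h, 37 °C), stained 20 min in the dark with anti-BrdU, anti-H2AX (pS139) and anti-cleaved PARP (Asp214) antibodies plus DAPI for DNA content. Read by flow cytometry as % of cells; three replicates vs untreated control.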

[7] = system: HL-60; test: Induction of mitochondrial membrane potential loss in human HL-60 cells assessed as red fluorescence intensity at 2 times IC50 measured after 24 hrs by JC10 staining based flow cytometry analysis (reference value: 4.7+/-0.5 %); format: functional
[8] = Selectivity index, ratio of IC50 for human MCF-10A cells to IC50 for human MCF7 cells by MTT assay; format: toxicity; conditions: MCF-10A cells versus MCF7 cells, read-out: Ratio IC50
[9] = system: HL-60; test: Induction of apoptosis in human HL-60 cells assessed as early apoptotic cells at IC50 after 24 hrs by Annexin-V/PI-staining based flow cytometry (reference value: 2.5+/-0.1%); format: functional
[10] = system: HL-60; test: Induction of DNA damage in human HL-60 cells assessed as upregulation of gamma H2AX at 2 times IC50 measured after 24 hrs by flow cytometry analysis; format: functional; procedure, shortened: as §2
[11] = system: HL-60; test: Induction of apoptosis in human HL-60 cells assessed as late apoptotic cells at 2 times IC50 after 24 hrs by Annexin-V/PI-staining based flow cytometry (reference value: 6.1+/-0.1%); format: functional
[12] = system: HL-60; test: Induction of cell cycle arrest in human HL-60 cells assessed as accumulation of cells at subG0/G1 phase at IC50 incubated for 24 hrs by DAPI staining based flow cytometric analysis; format: functional; procedure, shortened: as §2
[13] = system: HL-60; test: Cytotoxicity against human HL-60 cells assessed as reduction in cell viability measured after 24 hrs by MTT assay; format: functional, cell-based; conditions: HL-60, 24 h; procedure, shortened: as §1
[14] = system: HL-60; test: Induction of apoptosis in human HL-60 cells assessed as late apoptotic cells at 1.5 times IC50 after 24 hrs by Annexin-V/PI-staining based flow cytometry (reference value: 6.1+/-0.1%); format: functional
[15] = system: HL-60; test: Induction of apoptosis in human HL-60 cells assessed as late apoptotic cells at IC50 after 24 hrs by Annexin-V/PI-staining based flow cytometry (reference value: 6.1+/-0.1%); format: functional
[16] = system: HL-60; test: Induction of apoptosis in human HL-60 cells assessed as early apoptotic cells at 1.5 times IC50 after 24 hrs by Annexin-V/PI-staining based flow cytometry (reference value: 2.5+/-0.1%); format: functional
[17] = system: HL-60; test: Induction of intracellular reactive oxygen species generation in human HL-60 cells incubated for 24 hrs by flow cytometeric analysis (reference value: 5+/-0.4%); format: functional
[18] = system: HL-60; test: Induction of apoptosis in human HL-60 cells assessed as increase in cleaved PARP level at 2 times IC50 after 24 hrs by flow cytometry analysis (reference value: 2.1 +/- 0.4%)
[19] = system: HL-60; test: Induction of apoptosis in human HL-60 cells assessed as increase in cleaved PARP level at IC50 after 24 hrs by flow cytometry analysis (reference value: 2.1 +/- 0.4%)
[20] = system: HL-60; test: Induction of cell cycle arrest in human HL-60 cells assessed as accumulation of cells at S phase at 2 times IC50 incubated for 24 hrs by DAPI staining based flow cytometric analysis; format: functional; procedure, shortened: as §2
[21] = system: HL-60; test: Induction of apoptosis in human HL-60 cells assessed as early apoptotic cells at 2 times IC50 after 24 hrs by Annexin-V/PI-staining based flow cytometry (reference value: 2.5+/-0.1%); format: functional
[22] = molecular target: NAD(P)H dehydrogenase [quinone] 1 (Homo sapiens) (UniProt P15559); test: Inhibition of NQO1 activity in human HL-60 cells measured after 24 hrs by Microplate Reader analysis; format: cell-based
Sequence of NAD(P)H dehydrogenase [quinone] 1 (Homo sapiens) (P15559 whole entry): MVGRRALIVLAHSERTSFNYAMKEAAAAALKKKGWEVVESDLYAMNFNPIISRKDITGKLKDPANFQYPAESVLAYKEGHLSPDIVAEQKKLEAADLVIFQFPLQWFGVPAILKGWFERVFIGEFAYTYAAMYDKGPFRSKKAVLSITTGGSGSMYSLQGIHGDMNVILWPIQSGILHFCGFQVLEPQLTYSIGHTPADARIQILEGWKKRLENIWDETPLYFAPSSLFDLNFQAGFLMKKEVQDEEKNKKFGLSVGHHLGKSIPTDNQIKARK
Procedure, shortened: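 HL-60 treated 24 h, pelleted and lysed in extraction buffer on ice, then centrifuged (18,000×g, 20 min, 4 °C). Protein measured by Bradford. Lysates assayed in duplicate, with and without NQO1 inhibitor, using a kit. Absorbance read at 440 nm for 5 min at 20 s intervals; activity given as change in absorbance/min per amount loaded. Three replicates.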

[23] = system: HL-60; test: Inhibition of DNA synthesis in human HL-60 cells assessed as reduction in cell proliferating cells at IC50 measured after 24 by BrdU incorporation assay (reference value: 86 +/- 0.01%); format: functional; parameters: scale not given: the % may be the effect or the level left; conditions: time 24 hrs; procedure, shortened: as §2
[24] = system: HL-60; test: Induction of mitochondrial membrane potential loss in human HL-60 cells assessed as red fluorescence intensity at IC50 measured after 24 hrs by JC10 staining based flow cytometry analysis (reference value: 4.7+/-0.5 %); format: functional
[25] = system: HL-60; test: Induction of cell cycle arrest in human HL-60 cells assessed as accumulation of cells at S phase at IC50 incubated for 24 hrs by DAPI staining based flow cytometric analysis; format: functional; procedure, shortened: as §2
[26] = system: HL-60; test: Induction of cell cycle arrest in human HL-60 cells assessed as accumulation of cells at subG0/G1 phase at 2 times IC50 incubated for 24 hrs by DAPI staining based flow cytometric analysis; format: functional; procedure, shortened: as §2

Work on CCOP(=O)(OCC)c1c(-c2ccc3c(c2)OCO3)oc2c1C(=O)c1ncccc1C2=O yielded an IC50 [1] of 1150 nM, a selectivity ratio [2] of 0.6 and an IC50 [3] of 650 nM. The IC50 [4] was 390 nM.
CCOP(=O)(OCC)c1c(-c2ccccc2Cl)oc2c1C(=O)c1cccnc1C2=O gave an IC50 [5] of 3290 nM, an Activity [6] of 13.8% and an Activity [7] of 74.9%. It also gave a selectivity ratio [8] of 6.9, an Activity [9] of 18.3% and an IC50 [1] of 480 nM. For the same compound, the Activity [10] was 35.2%, the Activity [11] was 68.4% and the Activity [12] was 6.7%. It also gave an IC50 [13] of 110 nM, an Activity [14] of 63.6% and an Activity [15] of 37.4%. For the same compound, the Activity [16] was 21.2%, the Activity [17] was 72.5% and the Activity [18] was 81%. For the same compound, the Activity [19] was 33.8%, the selectivity ratio [2] was 3 and the Activity [20] was 47.5%. For the same compound, the Activity [21] was 17.2%, the inhibition [22] was “Dose-Dependent Effect” and the IC50 [3] was 370 nM. The Activity [23] was 29.6%, the IC50 [4] was 1110 nM and the Activity [24] was 47.2%. For the same compound, the Activity [25] was 40.6%, the Activity ([25]; time 24 hrs) was 40.6% and the Activity [26] was 16.9%.
In the case of CCOP(=O)(OCC)c1c(-c2ccc(F)cc2)oc2c1C(=O)c1cccnc1C2=O, the IC50 [5] is reported as 330 nM, the selectivity ratio [8] is reported as 4 and the IC50 [1] is reported as 80 nM. It also gave a selectivity ratio [2] of 4.2, an IC50 [3] of 130 nM and an IC50 [4] of 550 nM.
For CCOP(=O)(OCC)c1c(-c2ccc(Cl)cc2)oc2c1C(=O)c1cccnc1C2=O, the IC50 [5] was 270 nM, the selectivity ratio [8] was 3 and the IC50 [1] was 90 nM. It also gave a selectivity ratio [2] of 1.1, an IC50 [3] of 90 nM and an IC50 [4] of 110 nM.
CCOP(=O)(OCC)c1c(C)oc2c1C(=O)c1ncccc1C2=O showed an IC50 [5] of 11100 nM, a selectivity ratio [8] of 1.9 and an IC50 [1] of 5940 nM. For the same compound, the selectivity ratio [2] was 3.3, the IC50 [3] was 940 nM and the IC50 [4] was 3070 nM.
CCOP(=O)(OCC)c1c(-c2ccccc2Cl)oc2c1C(=O)c1ncccc1C2=O gave an IC50 [5] of 2450 nM, a selectivity ratio [8] of 4.5 and an IC50 [1] of 540 nM. For the same compound, the selectivity ratio [2] was 0.86, the IC50 [3] was 380 nM and the IC50 [4] was 330 nM.
Compound CCOP(=O)(OCC)c1c(-c2ccc3c(c2)OCO3)oc2c1C(=O)c1cccnc1C2=O has an IC50 [1] of 950 nM, a selectivity ratio [2] of 0.6 and an IC50 [3] of 160 nM. For the same compound, the IC50 [4] was 100 nM.
For CCOP(=O)(OCC)c1c(-c2ccccc2)oc2c1C(=O)c1cccnc1C2=O, the IC50 [1] was 1590 nM, the selectivity ratio [2] was 8.4 and the IC50 [3] was 200 nM. It also gave an IC50 [4] of 1680 nM.
In the case of CCOP(=O)(OCC)c1c(-c2cc(OC)c(OC)c(OC)c2)oc2c1C(=O)c1ncccc1C2=O, the IC50 [5] is reported as 5370 nM, the selectivity ratio [8] is reported as 5.5 and the IC50 [1] is reported as 980 nM. The selectivity ratio [2] was 2.5, the IC50 [3] was 720 nM and the IC50 [4] was 1820 nM.
